This passage reports Retention_time and Activity results from ChEMBL document CHEMBL5032515, “Dual Role of Phenyl Amides from Hempseed on BACE 1, PPARγ, and PGC-1α in N2a-APP Cells” (J Nat Prod, 2021).

Each structure is given as a SMILES string. Active and inactive are the calls of the source. The calls are words filed in the database; no cut-off is given here.

Data set [1] is described as follows: Permeability of compound assessed as retention time by PAMPA-BBB assay. Type of data set: ADME. In a few lines:
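Qualitative PAMPA-BBB. The donor solution was 200 μg/mL (final) in 0.01 M PBS pH 7.4, made from a stock in 50% EtOH. The filter was coated with brain polar lipid plus cholesterol in n-dodecane, and the acceptor held PBS. Plates were incubated 4 h at 37 °C. Donor and acceptor solutions were analysed by UHPLC-UV (200–400 nm) in triplicate, and compounds were identified by retention time.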

The subject of data set [2] is N2a. The data set can be described thus: Cytotoxicity against mouse N2a-APP cells assessed as cell viability at 0.03 to 0.08 uM measured after 24 hrs by MTT assay. The following applies: dose 0.03-0.08 µM.
Data set [3] relates to N2a. Nature of the data set: Antialzheimer activity in mouse N2a-APP cells assessed as effect on […] expression at 0.03 to 0.08 uM measured after 24 to 48 hrs by RT-qPCR method. The class given is functional, cell-based. Particulars: dose 0.03-0.08 µM, time 24-48 hrs. An outline of the steps: (§1)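 Mutant APP-overexpressing N2a cells were grown in DMEM with 10% FBS and L-glutamine at 37 °C in 5% CO2. They were seeded in six-well plates at 5 × 10^5/mL (24 h) or 5 × 10^5/2 mL (48 h) and treated at 0.03–0.08 μM. Controls were pioglitazone 14 μM and medium alone. SYBR green qPCR used 20 ng cDNA, GAPDH/18S references and triplicate reactions; 2^−ΔΔCt; mean ± SD, n = 3.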

In data set [4] the test system is N2a. The data set can be described thus: Cytotoxicity against mouse N2a-APP cells assessed as cell viability at 0.03 to 0.08 uM measured after 24 hrs by MTT assay. The class given is functional, cell-based. Particulars: dose 0.03-0.08 µM. In a few lines:
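N2a-APP cells were seeded at 1 × 10^4 cells/well and exposed for 24 h to 0.03–0.08 μM, with medium-alone controls. MTT (1 mg/mL) was added for 2 h at 37 °C and the formazan was dissolved in DMSO. Absorbance was read at 570 nm, corrected at 650 nm. Survival is given as % of untreated cells; mean ± SD, one-way ANOVA.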

The subject of data set [5] is N2a. Nature of the data set: Antialzheimer activity in mouse N2a-APP cells assessed as reduction of BACE-1 expression at 0.03 to 0.08 uM measured after 48 hrs by RT-qPCR method. The following applies: dose 0.03-0.08 µM. The class given is functional, cell-based. In a few lines:
as §1

Data set [6] relates to N2a. The data set can be described thus: Antialzheimer activity in mouse N2a-APP cells assessed as increase of […] expression at 0.03 to 0.08 uM measured after 24 hrs by RT-qPCR method. The class given is functional, cell-based. The following applies: dose 0.03-0.08 µM. In a few lines: as §1
(Real-time PCR tracks product formation cycle by cycle.)

The subject of data set [7] is N2a. Nature of the data set: Antialzheimer activity in mouse N2a-APP cells assessed as reduction of BACE-1 expression at 0.03 to 0.08 uM measured after 24 hrs by RT-qPCR method. The class given is functional, cell-based. The following applies: dose 0.03-0.08 µM. In a few lines: as §1
The test system of data set [8] is N2a. The data set can be described thus: Antialzheimer activity in mouse N2a-APP cells assessed as increase of […] expression at 0.03 to 0.08 uM measured after 48 hrs by RT-qPCR method. Type of data set: functional, cell-based. Particulars: dose 0.03-0.08 µM. An outline of the steps:
as §1

Data set [9] deals with N2a. The data set can be described thus: Antialzheimer activity in mouse N2a-APP cells assessed as up-regulation of PGC-1alpha expression at 0.03 to 0.08 uM measured after 24 to 48 hrs by RT-qPCR method. The following applies: dose 0.03-0.08 µM, time 24-48 hrs. Type of data set: functional, cell-based. In a few lines: as §1

`COc1cc(/C=C/C(=O)NCCc2ccc(O)cc2)ccc1O` [N-TRANS-FERULOYL TYRAMINE]: the Retention_time in data set [1] is 28.42 min.

With `O=C(/C=C/c1ccc(O)cc1)NCCc1ccc(O)cc1` [N-P-COUMAROYL TYRAMINE], the result in the data set on N2a [2], in the data set on N2a [3] and in the data set on N2a [4] was inactive. In addition, in data set [1], the Retention_time is reported as 27.32 min.

As for `O=C(/C=C/c1ccc(O)c(O)c1)NCCc1ccc(O)cc1`, the result in the data set on N2a [5], with N2a [6], with N2a [7], in the data set with N2a [8] and in the data set on N2a [9] was Active. Moreover, the result in the data set on N2a [2] and in the data set on N2a [4] was inactive. For the same compound, in [1], the Retention_time is given as 24.08 min.

Regarding `O=C(NCCc1ccc(O)cc1)c1cc2cc(O)c(O)cc2c(-c2ccc(O)c(O)c2)c1C(=O)NCCc1ccc(O)cc1`, the Retention_time in data set [1] was determined as 28.07 min.
